High-throughput results deposited in PubChem BioAssay by several laboratories.
MEKK2 WT-MEK5 = raises or lowers MEK5 binding to wildtype human MEKK2 PB1 domain; bead flow cytometry, Alexa488-MEK5 binding to MEKK2 WT; actives lie on both sides; Q9Y2U5; AID 1531; 290,000 tested, 1.1% active; binding response (% of control), % at 10 µM; in the data active = binding response below about 67% or above about 130%
Apaf-1 inh = blocks human Apaf-1 apoptosome activity. AID 489030. 330,000 tested, 0.71% active. inhibition, % at 20 µM. O14727. reconstituted apoptosome caspase-3 activity, DEVD-Rh110 fluorescence; active = inhibition of at least 40% at 20 µM
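Material: reconstituted apoptosome with Apaf-1, cytochrome c, caspase-9, procaspase-3, dATP; medium: pH 7.5 Hepes buffer with CHAPS, BSA, DTT; also added: cytochrome c and DEVD-Rh110 substrate; timing: 30 min plus 50 min, RT; signal: Rh110 fluorescence intensity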
UBC13 inh = blocks human UBC13 polyubiquitin chain formation. AID 485273. inhibition, % at 20 µM. 330,000 tested, 0.47% active. TR-FRET; in the data active = inhibition above about 45%, passing the limit was not always enough
UCH37 DUB inh = blocks the human deubiquitinase UCH37. Q9Y5K5. purified proteasome/UCH37, Ub-AMC cleavage fluorescence. inhibition, % (no concentration beside the values). 330,000 tested, 0.33% active;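 active = mean inhibition over replicate wells above about 20%, limit read from the data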
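System: Proteasome-associated human UCH37 deubiquitinase; Input: 0.15 nM proteasome in added enzyme buffer; Also added: Ub-AMC substrate from 1 µM stock; Incubation: 30 min compound-proteasome preincubation then 25 min substrate reaction, room temperature; Detection: fluorescence, ex 355 nm, em 460 nm; Read-out: % inhibition of Ub-AMC cleavage fluorescence; Benchmarks: no-proteasome and no-compound wells.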
MEKK2mut PB1 HTS = signal of MEK5 binding to mutant human MEKK2 PB1 domain. bead flow cytometry, Alexa488-MEK5 binding to MEKK2 mutant. percent response, % at 10 µM. 290,000 tested, 0.35% active. AID 1530; in the data active = percent response above about 24%, passing the limit was not always enough
MEKK3 PB1 HTS = MEKK3-MEK5 PB1 interaction, increase or decrease; Q99759; bead-based flow cytometry, Alexa488-MEK5 binding to MEKK3; actives lie on both sides; 0 = blocked by unlabeled MEK5, 100 = vehicle; binding response (% of control), % at 10 µM; 290,000 tested, 1.4% active; AID 1529;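 active = binding response more than 3 SD above or below the average of its plate-row segment, actives on both sides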;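 note: Alexa488 bead fluorescence after subtracting the streptavidin-only scavenger bead signal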
Target sequence (Q99759 whole entry, looked up): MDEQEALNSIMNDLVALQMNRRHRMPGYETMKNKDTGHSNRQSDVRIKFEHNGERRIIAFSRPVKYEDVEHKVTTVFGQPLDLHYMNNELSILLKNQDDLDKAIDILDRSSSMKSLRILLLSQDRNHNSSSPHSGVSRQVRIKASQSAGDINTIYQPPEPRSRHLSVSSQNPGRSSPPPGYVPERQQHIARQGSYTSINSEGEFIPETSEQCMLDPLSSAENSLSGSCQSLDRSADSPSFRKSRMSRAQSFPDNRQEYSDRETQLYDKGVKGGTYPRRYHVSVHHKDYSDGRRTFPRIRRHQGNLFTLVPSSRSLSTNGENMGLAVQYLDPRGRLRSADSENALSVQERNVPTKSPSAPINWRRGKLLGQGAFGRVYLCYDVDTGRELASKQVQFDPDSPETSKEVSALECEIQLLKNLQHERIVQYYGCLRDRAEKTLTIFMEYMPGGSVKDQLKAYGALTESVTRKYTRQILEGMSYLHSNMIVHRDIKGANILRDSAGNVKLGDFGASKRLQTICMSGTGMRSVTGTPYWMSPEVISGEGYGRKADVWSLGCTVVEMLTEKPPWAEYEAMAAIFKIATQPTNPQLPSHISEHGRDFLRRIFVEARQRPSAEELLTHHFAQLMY
MEKK2wt confirm = raises or lowers MEK5 binding to wildtype human MEKK2, retest; shares compounds with MEKK3 PB1 HTS; bead flow cytometry, Alexa488-MEK5 binding to MEKK2 WT; actives lie on both sides; binding response (% of control), % at 10 µM; 5,900 tested, 2.4% active; in the data active = binding response below about 16% or above about 210%; inactive = in between
MEKK2mut confirm = signal of MEK5 binding to mutant human MEKK2, retest | bead flow cytometry, Alexa488-MEK5 binding to MEKK2 mutant | 5,900 tested, 2% active | shares compounds with MEKK3 PB1 HTS | percent response, % at 10 µM | AID 1893; in the data active = percent response mostly above about 71%, no sharp cut-off; inactive = mostly below about 38%;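 note: higher means compound restores mutant binding toward wildtype level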
MEKK3-MEK5 inh = confirmation of inhibitors of MEK5 binding to human MEKK3. shares compounds with MEKK3 PB1 HTS. 5,900 tested, 1.8% active. bead flow cytometry, Alexa488-MEK5 binding to MEKK3; stronger effect = lower value. binding response (% of control), % at 10 µM;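 active = binding response below 72% of control, or above a set upper limit, though filed actives all read lower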
A number is an active result; . = inactive; / = not tested or not shown; [ ] = remark or other dose. The list is not random: actives were taken first. Their share in the collection is about 3%.

SMILES	MEKK2 WT-MEK5	Apaf-1 inh	UBC13 inh	UCH37 DUB inh	MEKK2mut PB1 HTS	MEKK3 PB1 HTS	MEKK2wt confirm	MEKK2mut confirm	MEKK3-MEK5 inh
COc1cccc(OCC(O)CN2CCC(CN3C(=O)c4cccc5cccc(c45)C3=O)CC2)c1 (centres undefined)	156	.	.	.	.	.	.	.	.
CCN1CCN(c2cc(C)c3cc(NC(=O)c4cc(OC)cc(OC)c4)ccc3n2)CC1	139	.	.	.	.	.	.	.	.
COc1ccc(NC(=O)Cn2cnc3ccccc3c2=O)cc1OC	.	.	.	.	.	.	/	/	/
Cc1cccc(N=C2Sc3nc4c(C)c(C)ccc4cc3CN2CCN2CCOCC2)c1	144	.	.	.	24	.	.	.	.
CCOc1cc2[nH]c(=S)n(Cc3ccc(C(=O)NCC(OC)OC)cc3)c(=O)c2cc1OCC	.	.	.	.	.	.	/	/	/
COc1ccc2nc3cc(Cl)ccc3c(Nc3cc(C(C)C)c(O)cc3C)c2c1	146	.	.	.	44	.	.	75	.
CCOc1ccc2ncc(C(=O)c3ccc(OC)cc3)c(N3CCN(CC)CC3)c2c1	499	.	.	.	.	.	.	.	.
COc1cc(/C=C(\NC(C)=O)C(=O)N2CCCCC2)ccc1OC(C)=O	.	.	.	.	.	.	/	/	/
COc1ccccc1C1CCN(Cc2ccccc2)CC1	.	.	.	.	.	.	/	/	/
COC(=O)c1n[nH]n(-c2ccc(F)c(Cl)c2)c1=O	/	.	.	.	/	/	/	/	/
CCOCCCNCC(O)c1ccccc1 (centres undefined)	.	.	.	.	.	162	.	.	.
COc1ccc(-c2coc3c(CN4CCCCC4)c(O)c(CN4CCCCC4)c(O)c3c2=O)cc1	144	42	.	/	.	.	.	.	.
COc1cc(C)ccc1OCCOCCOc1cc(C)c(C)cc1Br	.	.	.	.	.	134.0	.	.	.
COc1ccc(CCN2CCCC(CN(C)Cc3cc(Cl)c(O)c(OC)c3)C2)cc1 (centres undefined)	135	.	.	.	25	.	.	.	.
Cc1ccc(C(=O)c2c3ccc(C(F)(F)F)cc3[n+]([O-])n2CCC(N)=O)cc1	.	.	.	.	.	.	/	/	/
Cc1ccc(/C=C/C(=O)NCCCn2ccnc2)cc1	5.0[inhibitor]	.	.	.	.	3.0[inhibitor]	.	.	.
CC(=O)NS(=O)(=O)c1ccc(N=c2ssc3c2-c2cc(C)ccc2NC3(C)C)cc1	.	.	.	/	.	129	.	.	.
COc1ccc(C(=O)NC(=S)NCc2cccnc2)cc1Br	.	.	.	.	.	.	/	/	/
CC(Oc1ccccc1F)C(=O)NNC(=O)c1ccc(F)c(S(=O)(=O)N2CCOCC2)c1 (centres undefined)	.	.	.	.	.	.	/	/	/
COc1ccc(/C=C2\N=C3CCCCCN3C2=O)cc1OC	.	.	.	.	.	.	/	/	/
O=C(CN1C(=O)S/C(=C\c2cccs2)C1=O)Nc1ccc(O)cc1C(=O)O	.	.	.	.	.	.	/	/	/
CC1=[N+](CC(=O)c2ccccc2)CCn2cccc21	.	.	.	.	.	.	/	/	/
Cc1ccc(/C=C(\C#N)C(=O)Nc2c(C)cccc2C)s1	.	.	.	.	.	.	/	/	/
COc1cc(/C=N/N=C(N)N)ccc1OCc1ccccc1Cl	229	.	54	/	.	.	.	.	.
COc1ccc(-n2cc(-c3ccccc3)[nH]c2=S)cc1	.	.	.	.	.	130.0	.	.	.
SMILES	MEKK2 WT-MEK5	Apaf-1 inh	UBC13 inh	UCH37 DUB inh	MEKK2mut PB1 HTS	MEKK3 PB1 HTS	MEKK2wt confirm	MEKK2mut confirm	MEKK3-MEK5 inh
CCOC(=O)C1=C(C)NC2=C(C(=O)CC(c3cccs3)C2)C1c1cccs1 (centres undefined)	.	.	.	.	.	72[inhibitor]	.	.	.
O=C(CN1CCN(Cc2ccc3c(c2)OCO3)CC1)N1CCc2[nH]c3ccc(F)cc3c2C1	.	.	.	.	32	.	.	.	.
CC(C)S(=O)(=O)c1nsc2nc(=O)c(/C=C3\C=Nc4ccccc43)c(N)n12	.	.	.	.	.	129	.	.	.
CC(C)(C)c1nnc2sc(SC/C(O)=C(\C#N)c3nc4ccccc4[nH]3)nn2c1=O	.	.	.	/	.	.	/	/	/
COc1ccc(C(=O)NNC(=O)CSc2nc3c([nH]2)c(=O)n(C)c(=O)n3C)cc1	.	.	.	.	.	.	/	/	/
Cc1ccccc1OCCNC(=O)CNC(=O)c1ccccc1O	.	.	.	.	.	79[inhibitor]	.	.	.
Clc1ccccc1-c1csc(Nc2cccnc2)n1	.	.	.	.	.	47.0[inhibitor]	.	.	.
CCS(=O)(=O)N1CCC(C(=O)NCCC2=CCCCC2)CC1	.	.	.	.	.	73[inhibitor]	.	.	.
CN(C)S(=O)(=O)n1cc(/C=C(\NC(=O)c2ccccc2Cl)C(=O)N2CCCC2)c2ccccc21	.	.	.	/	.	.	/	/	/
Cc1cccc(C2c3[nH]c4ccccc4c3CCN2C(=O)c2cn(C)c3ccccc3c2=O)n1 (centres undefined)	46[inhibitor]	.	.	.	.	.	.	.	.
O=C(OC(C(=O)NC1CCCC1)c1ccncc1)C1=Cc2ccccc2OC1 (centres undefined)	.	.	.	.	.	.	/	/	/
CCOC(=O)c1ccc(NC(=O)c2nc[nH]c2C(=O)N[C@@H](Cc2ccccc2)C(=O)OC(C)(C)C)cc1	.	.	.	.	.	.	/	/	/
CCOC(=O)c1c(-c2ccccc2)oc2ccc(O)c(CN(C)C)c12	.	.	.	.	.	.	/	/	/
COc1ccc(S(=O)(=O)NC(C)C)cc1C(=O)N1CCOCC1	-2.0[inhibitor]	.	.	.	.	.	.	.	.
COc1ccc(C2c3c(ncn(CCN4CCOCC4)c3=N)Oc3ccc4ccccc4c32)cc1 (centres undefined)	165	.	.	.	.	.	.	.	.
Cc1cccc(N(CC(=O)NN=Cc2ccc(C(=O)O)cc2)S(=O)(=O)c2ccccc2)c1C	/	/	/	.	/	/	/	/	/
c1cncc(Nc2nc(-c3ccncc3)cs2)c1	.	.	.	.	.	.	/	/	/
NS(=O)(=O)c1ccc(Nc2ccc3nonc3c2[N+](=O)[O-])cc1	.	.	.	.	.	133	.	.	.
